From PubChem BioAssay
Records with an inconclusive call do not appear.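 How the source made its calls, unless noted: active means cell viability at or below a set limit in both duplicate runs, the limit being the all-compound median minus 4 SD (cut at about 23% in these data, passing the limit was not always enough); inconclusive means no clear call, values can overlap the other calls; inactive means the rest.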

What was measured:
[1] = OD615 S. cerevisiae growth inhibition, permissive medium, pilot counter-assay, permissive growth control for S. cerevisiae lifespan shortening project (AID 705;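 active means growth inhibition above 25% in both replicates, a cutoff set 3 SD above the mean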); conditions: OD615, 24 h, at 10 µM, stronger effect = higher value
Outline: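 Material: engineered DeaD yeast; compound dosing: one dose 10 µM, DMSO 0.25% final; measure: yeast growth inhibition indicated by reduced 24 h OD615; detection: OD615 turbidity read; incubation: cells pre-grown 4 h, then 24 h compound exposure, 30 °C humidified; medium: permissive synthetic complete medium with raffinose and galactose carbon sources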

[2] = Restrictive medium S. cerevisiae growth inhibition, OD615, pilot screen of yeast lifespan reduction project, restrictive growth control (AID 706;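 active means growth inhibition above a set limit, 3 SD over mean compound inhibition, in both replicates, cut at about 43% in these data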;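 further: modified DeaD lifespan yeast strain shifted to restrictive glucose medium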); conditions: OD615, 48 h, at 10 µM, stronger effect = higher value
Outline: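 material = engineered S. cerevisiae DeaD strain | medium = glucose-based CSMM-D restrictive medium | times = 4 h pre-incubation, 48 h exposure at 30 °C | technique = OD615 absorbance reading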

[3] = viability gain of MRP-1-high H69AR cells under doxorubicin, pilot screen, MRP-1 activator project, CellTiter-Glo, duplicate (AID 807;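 active means viability increase at or above a cutoff of the median across tested compounds plus 3 SD, cut at about 8.5% in these data, passing the limit was not always enough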;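 further: compound pretreatment 18-22 h then 72 h combined with doxorubicin; 0% = doxorubicin alone and 100% = vehicle without doxorubicin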); conditions: H69AR viability with doxorubicin, CellTiter-Glo luminescence; at 10 µM; stronger effect = higher value
[4] = growth suppression of beta-catenin knockout HCT116, pilot screen, human colon tumor cells (AID 823); conditions: CellTiter-Glo, 60 h, at 10 µM, stronger effect = lower value;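 further: 0% = wells killed by 20 µM Hyamine and 100% = untreated DMSO cell wells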
[5] = growth suppression of PTEN-deleted HCT116, pilot screen, cell-based, HCT116 clonal line, CellTiter-Glo (AID 824;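 active means viability at or below 27.92% in each of two runs, the all-compound median minus 4 SD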;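 further: 0% = 20 µM Hyamine control and 100% = vehicle cell control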); conditions: 60 h, at 10 µM, stronger effect = lower value
[6] = inhibitors of the yeast RAM network, pilot screen, dse1pr::URA3 reporter, 5-FOA selection (AID 869;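 active means inhibition over a set limit, the all-compound mean plus 3 SD, in both replicate runs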;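 further: 0% = DMSO wells with no growth and 100% = 10 µM 1-NA-PP1 with full growth; RAM network block rescues cells from 5-FOA so hits raise OD615 growth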); conditions: S. cerevisiae dse1pr::URA3 5-FOA growth, OD615, 2 d; at 10 µM; stronger effect = higher value; strain carries analog-sensitive mutant Cbk1 kinase
[7] = RAM signaling pathway blockade in yeast – S. cerevisiae, Pdr1DBD-CYC8 efflux-inhibited sensitized strain, primary screen (AID 1298;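 active means RAM network inhibition above 8.4% in each of two replicates, 3 SD over the compound average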;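 further: 0% = DMSO untreated cells without growth and 100% = 10 µM 1-NA-PP1 full growth; higher means more yeast growth rescued from 5-FOA killing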); conditions: S. cerevisiae cbk1-as DSE1-URA3 strain, 5-FOA growth OD615, 2 d; at 50 µM; stronger effect = higher value

Nc1ccc2nc(-c3ccc(Cl)cc3)[nH]c2c1
inactive: growth inhibition [1] -13% | growth inhibition [2] -10.7% | viability increase [3] -8.6% | viability [4] 73.4% | viability [5] 75.3% | inhibition [6] 0.935% | RAM network inhibition [7] 4.58%

O=C(Cc1ccccc1)NCCn1ccc2ccccc21
inactive: growth inhibition [1] -10.7% | growth inhibition [2] -13.2% | viability increase [3] -1.79% | viability [4] 94.6% | viability [5] 88.8% | inhibition [6] 0.01% | RAM network inhibition [7] 3.55%

CCC(Sc1nncn1C)C(=O)Nc1nnc(-c2ccc(Cl)cc2)s1 (stereo not drawn)
inactive: growth inhibition [1] 5.38% | growth inhibition [2] 32.9% | viability increase [3] -2.63% | viability [4] 94.1% | viability [5] 93.5% | inhibition [6] 0.955% | RAM network inhibition [7] 4.37%

CCCSC1=C(C#N)C(c2ccc(O)c(OC)c2)CC(=O)N1 (stereo not drawn)
inactive: growth inhibition [1] -14.9% | growth inhibition [2] -22.5% | viability increase [3] -2.92% | viability [4] 104% | viability [5] 101% | inhibition [6] 1.66% | RAM network inhibition [7] 1.36%

Cc1cc(NC(=O)c2cc3n(n2)C(C(F)(F)F)CC(c2ccco2)N3)no1 (stereo not drawn)
inactive: growth inhibition [1] 5.72% | growth inhibition [2] 5.53% | viability increase [3] -0.69% | viability [4] 98.8% | viability [5] 94.6% | inhibition [6] 0.475% | RAM network inhibition [7] 1.13%

CCC(=O)Nc1c(C)cc(C)cc1Cl
inactive: growth inhibition [1] -12.5% | growth inhibition [2] -10.9% | viability increase [3] -0.97% | viability [4] 92.7% | viability [5] 96.4% | inhibition [6] 1.44% | RAM network inhibition [7] 0.83%

Cc1cccc(NC(=O)CN2CCN(CC(=O)Nc3cccc(C)c3)CC2)c1
inactive: growth inhibition [1] -14.3% | growth inhibition [2] -10% | viability increase [3] -4.48% | viability [4] 90.1% | viability [5] 98% | inhibition [6] 0.165% | RAM network inhibition [7] 2.17%

CCOC(=O)NC(Nc1ccc(C)cn1)(C(F)(F)F)C(F)(F)F
inactive: growth inhibition [1] 11.5% | growth inhibition [2] 4.23% | viability increase [3] -1.59% | viability [4] 95.2% | viability [5] 100% | inhibition [6] 0.545% | RAM network inhibition [7] 0.7%

COc1cc(OC)cc(C(=O)NCCn2ccc3ccccc32)c1
inactive: growth inhibition [1] -5.04% | growth inhibition [2] 0.31% | viability increase [3] -3.92% | viability [4] 92.8% | viability [5] 92.3% | inhibition [6] 1.16% | RAM network inhibition [7] 7.95%

COc1ccc(C2C(C(=O)Nc3cccnc3)=C(C)Nc3nc(-c4ccco4)nn32)cc1 (stereo not drawn)
inactive: growth inhibition [1] 4.86% | growth inhibition [2] -9.13% | viability increase [3] -1.69% | viability [4] 108% | viability [5] 104% | inhibition [6] 0.55% | RAM network inhibition [7] 2.07%

CCOC(=O)c1ccccc1NC(=O)CN(c1cccc(OC)c1)S(C)(=O)=O
inactive: growth inhibition [1] -7.1% | growth inhibition [2] -3.34% | viability increase [3] -5.04% | viability [4] 91.7% | viability [5] 83.3% | inhibition [6] 1.65% | RAM network inhibition [7] 4.56%

COc1cc(C(=O)Nc2cc(-c3nc4cc(C)ccc4o3)ccc2C)cc(OC)c1OC
inactive: growth inhibition [1] 3.69% | growth inhibition [2] 8.25% | viability increase [3] -2.34% | viability [4] 97% | viability [5] 95.2% | inhibition [6] 0.43% | RAM network inhibition [7] -0.15%

c1coc(C2Nc3ccccc3-c3nc4ccccc4n32)c1 (stereo not drawn)
inactive: growth inhibition [1] -27.2% | growth inhibition [2] -4.04% | viability increase [3] -4.32% | viability [4] 66.6% | viability [5] 68.1% | inhibition [6] 2.14% | RAM network inhibition [7] 8.31%

CCN(CC)c1ccc(NC(=O)CN2C(=O)CSc3ncccc32)c(C)c1
inactive: growth inhibition [1] 1.52% | growth inhibition [2] -5.94% | viability increase [3] 0.51% | viability [4] 45.2% | viability [5] 66% | inhibition [6] 1.34% | RAM network inhibition [7] 6.12%

O=c1cc(-c2ccccc2Cl)c2c([nH]1)CCC2
inactive: growth inhibition [1] -9.7% | growth inhibition [2] 0.91% | viability increase [3] -2.8% | viability [4] 94.5% | viability [5] 87.2% | inhibition [6] 1.71% | RAM network inhibition [7] 0.26%

COC(=O)C1=CN(C)C=C(C(=O)OC)C1c1ccc(Cl)cc1Cl
inactive: growth inhibition [1] -12.4% | growth inhibition [2] -10.4% | viability increase [3] -2.14% | viability [4] 85.1% | viability [5] 78.2% | inhibition [6] 3.2% | RAM network inhibition [7] 8.48%

CCOC(=O)N1CCN(C(=O)Cc2ccc(Cl)cc2)CC1
inactive: growth inhibition [1] 3.9% | growth inhibition [2] -5.01% | viability increase [3] -1.27% | viability [4] 99.2% | viability [5] 95.3% | inhibition [6] 2.03% | RAM network inhibition [7] 6.67%

Cc1cc(C(=O)NCc2ccccc2)c(=O)[nH]c1C
inactive: growth inhibition [1] -15.4% | growth inhibition [2] -9.45% | viability increase [3] 0.83% | viability [4] 103% | viability [5] 90.3% | inhibition [6] 2.33% | RAM network inhibition [7] 0.52%

Cc1nccn1-c1ncnc2sc3c(c12)CCCC3
inactive: growth inhibition [1] -7.46% | growth inhibition [2] 0.84% | viability increase [3] -3.49% | viability [4] 95.3% | viability [5] 93.5% | inhibition [6] 1.15% | RAM network inhibition [7] 2.86%
